IC50, Activity and inhibition in vivo data for nine compounds are collected here from ChEMBL document CHEMBL1146343, “Synthesis and activity of Combretastatin A-4 analogues: 1,2,3-thiadiazoles as potent antitumor agents” (Bioorg Med Chem Lett, 2007).

A short description of assay [1]: Antiproliferative activity against human HMEC1 cells. Type of assay: cell-based. The conditions noted are these: HMEC-1. The method, boiled down: (§1)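 Antiproliferative testing against human HL-60 myeloid leukemia, HCT-116 colon adenocarcinoma and HMEC-1 microvascular endothelial cells; each experiment run independently at least three times, values given with SD.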

In a further assay the test system is HCT-116. The assay can be described thus: Antiproliferative activity against human HCT116 cells. The format is functional, cell-based. The method in brief:
as §1

Another assay concerns HL-60. The assay is described as follows: Antiproliferative activity against human HL60 cells. The format is functional, cell-based. The method in brief:
as §1

The target of a further assay is Tubulin. The assay is described as follows: Inhibition of tubulin polymerization. Type of assay: protein-complex assay, Homo sapiens.
The subject of assay [2] is HMEC-1. The assay can be described thus: Disruption of cytoskeleton in HMEC1 cells at 1 uM after 30 mins. The format is functional, cell-based. The conditions noted are these: Homo sapiens. The method in brief:
(§2)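 HMEC-1 cells grown on slides, exposed 30 min at 1 μM, fixed in 3% formaldehyde, permeabilized with 0.1% Triton X-100, stained with primary antibody then Alexa488 secondary; nuclei counterstained with DAPI in mounting medium; imaged by confocal microscopy.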

The test system of assay [3] is Mus musculus. The assay is described as follows: Effect on body weight in mouse implanted with S180 cells at 10 mg/kg, ip after 7 days. Type of assay: functional, CCRF S-180. As to conditions: route intraperitoneal. The method in brief: (§3)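 S180 sarcoma-bearing mice given daily i.p. doses for 4–7 days, 10 mice per group with saline controls; body weight recorded at start and end, surviving mice counted at end of treatment.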

In assay [4] the test system is HMEC-1. The assay can be described thus: Effect on alteration in morphology of HMEC1 cells at 1 uM after 30 mins. As to conditions: Homo sapiens. Type of assay: functional, cell-based. The method in brief:
as §2

Assay [5] concerns Mus musculus. The assay is described as follows: Effect on body weight in mouse implanted with S180 cells at 20 mg/kg, ip after 4 days. The format is functional, CCRF S-180. The conditions noted are these: route intraperitoneal. The method, boiled down: as §3
For assay [6], the system named is CCRF S-180. The assay is described as follows: Antitumor activity in mouse implanted with S180 cells at 20 mg/kg, ip after 4 days. Type of assay: functional. As to conditions: CCRF S-180, ip, 96 h, route intraperitoneal. The method in brief:
(§4)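 Mice bearing transplanted S180 sarcoma dosed i.p. daily for 4–7 days (10 per group, saline control group of 20); animals then euthanized, tumors excised and weighed; inhibition rate from tumor weight versus saline controls; significance p < 0.01.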

Assay [7] has as its system CCRF S-180. The assay can be described thus: Antitumor activity in mouse implanted with S180 cells at 10 mg/kg, ip after 7 days. Type of assay: functional. As to conditions: CCRF S-180, ip, 168 h, route intraperitoneal. The method, boiled down: as §4

The source made the active and inactive calls. The calls are words filed in the database; no cut-off is given here.

As to `COc1cc(-c2nnsc2-c2ccc([N+](=O)[O-])cc2)cc(OC)c1OC`, the half-inhibitory concentration (IC50) (in assay [1]; in the assay with HCT-116; in the assay with HL-60) was above 1000 nM in each case.

Consider `COc1cc(-c2snnc2-c2ccc3c(c2)OCO3)cc(OC)c1OC`, for which the IC50 (in assay [1]; in the assay with HCT-116; with HL-60) was above 1000 nM in each case.

Turning to `COc1ccc(-c2nnsc2-c2cc(OC)c(OC)c(OC)c2)cc1O`, the IC50 in [1] is 41 nM; with HCT-116, 70.4 nM; on Tubulin it was 860 nM; in the assay with HL-60, 40.9 nM.

In the case of `COc1ccc(-c2nnsc2-c2cc(OC)c(OC)c(OC)c2)cc1[N+](=O)[O-]`, the half-inhibitory concentration (IC50) (in [1]; with HCT-116; with HL-60) was above 1000 nM throughout.

Consider `COc1ccc(-c2snnc2-c2cc(OC)c(OC)c(OC)c2)cc1O`, for which the outcome with HMEC-1 [2] and in the assay on HMEC-1 [4] was Active. Moreover, the IC50 in [1] was found to be 3.9 nM; in the assay with HCT-116, 3 nM; against Tubulin, 700 nM; in the assay on HL-60, 1.5 nM. In addition, the figures for the Activity in the assay on Mus musculus [3] and in the assay with Mus musculus [5] were 23.3 g and 19.5 g, respectively. This compound also had an inhibition in vivo at 20 mg/kg in the assay on CCRF S-180 [6] of 53.1%. In the assay with CCRF S-180 [7], this compound showed an inhibition in vivo at 10 mg/kg of 18.4%.

In the case of `COc1ccc(-c2nnsc2-c2cc(OC)c(OC)c(OC)c2)cc1OC`, the IC50 (in [1]; in the assay on HCT-116; in the assay with HL-60) was above 1000 nM throughout.

On to `COc1cc(-c2nnsc2-c2ccc3c(c2)OCO3)cc(OC)c1OC`, for which the half-inhibitory concentration (IC50) in assay [1] was 73.9 nM; in the assay on HCT-116, 86.6 nM; in the assay with HL-60, 50.2 nM.

For `COc1cc(-c2snnc2-c2ccc([N+](=O)[O-])cc2)cc(OC)c1OC`, the IC50 (in [1]; in the assay with HCT-116; with HL-60) was above 1000 nM in each case.

Consider `COc1ccc(-c2nnsc2-c2cc(OC)c(OC)c(OC)c2)cc1`, for which the concentration for half-maximal inhibition (IC50) in [1] is above 1000 nM; in the assay with HCT-116, 616 nM; with HL-60 it was 537 nM.

Usually IC50 stands for the concentration at which inhibition is half-maximal. As usually defined, the inhibition in vivo is how much of the control response was suppressed. Read a high inhibition in vivo as a response far below the control.
